Measured values taken from ChEMBL document CHEMBL1177711, “Novel quinolizidinyl derivatives as antiarrhythmic agents: 2. Further investigation” (J Med Chem, 2010).

Legend:
Aorta [1] = experiment: Vasorelaxant activity in potassium depolarized guinea pig aortic strip assessed as inhibition of calcium-induced contraction at 100 uM; format: functional; details: Cavia porcellus
[2] = Cardioprotective effect in Langendorff perfused guinea pig spontaneously beating […] assessed as atrioventicular conduction time at 0.001 uM (RVb = 50 to 55 +/- 1 to 4 ms); format: functional; details: Cavia porcellus
Method in brief: (§1)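 Whole guinea pig hearts were Langendorff-perfused and their ECG recorded at graded concentrations. Intervals read were PR (atrioventricular conduction time), QT (ventricular action potential duration) and QRS (intraventricular conduction time).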

[3] = Cardioprotective effect in Langendorff perfused guinea pig spontaneously beating […] assessed as intraventicular conduction time at 0.01 uM (RVb = 19 to 24 +/- 1 to 2 ms); format: functional; details: Cavia porcellus; method in brief: as §1
[4] = Cardioprotective effect in Langendorff perfused guinea pig spontaneously beating […] assessed as atrioventicular conduction time at 10 uM (RVb = 50 to 55 +/- 1 to 4 ms); format: functional; details: Cavia porcellus; method in brief: as §1
[5] = Cardioprotective effect in Langendorff perfused guinea pig spontaneously beating […] assessed as atrioventicular conduction time at 1 uM (RVb = 50 to 55 +/- 1 to 4 ms); format: functional; details: Cavia porcellus; method in brief: as §1
[6] = Cardioprotective effect in Langendorff perfused guinea pig spontaneously beating […] assessed as intraventicular conduction time at 10 uM (RVb = 19 to 24 +/- 1 to 2 ms); format: functional; details: Cavia porcellus; method in brief: as §1
[7] = Cardioprotective effect in Langendorff perfused guinea pig spontaneously beating […] assessed as intraventicular conduction time at 0.1 uM (RVb = 19 to 24 +/- 1 to 2 ms); format: functional; details: Cavia porcellus; method in brief: as §1
Aorta [8] = experiment: Vasorelaxant activity in potassium depolarized guinea pig aortic strip assessed as inhibition of calcium-induced contraction at 50 uM; format: functional; details: Cavia porcellus
[9] = Cardioprotective effect in Langendorff perfused guinea pig spontaneously beating […] assessed as intraventicular conduction time at 0.001 uM (RVb = 19 to 24 +/- 1 to 2 ms); format: functional; details: Cavia porcellus; method in brief: as §1
[10] = Cardioprotective effect in Langendorff perfused guinea pig spontaneously beating […] assessed as intraventicular conduction time at 1 uM (RVb = 19 to 24 +/- 1 to 2 ms); format: functional; details: Cavia porcellus; method in brief: as §1
[11] = Cardioprotective effect in Langendorff perfused guinea pig spontaneously beating […] assessed as atrioventicular conduction time at 0.1 uM (RVb = 50 to 55 +/- 1 to 4 ms); format: functional; details: Cavia porcellus; method in brief: as §1
[12] = Cardioprotective effect in Langendorff perfused guinea pig spontaneously beating […] assessed as atrioventicular conduction time at 0.01 uM (RVb = 50 to 55 +/- 1 to 4 ms); format: functional; details: Cavia porcellus; method in brief: as §1
[13] = Negative inotropic activity against potassium-induced contraction in guinea pig left atrium assessed as decrease in developed tension; format: functional, tissue-based; details: Cavia porcellus, Cardiac atrium
[14] = Negative inotropic activity against potassium-induced contraction in guinea pig left atrium assessed as decrease in developed tension at 10 uM relative to control; format: functional, Cavia porcellus, Cardiac atrium; parameters: scale not given: the % may be the effect or the level left
[15] = Antiarrhythmic activity in sinusoidal alternating current-induced guinea pig left atrium assessed as increase in current strength at which extra beats occur measured every 30 mins; format: functional, tissue-based; details: Cavia porcellus, Cardiac atrium, 0.5 h
Method in brief: (§2)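 Isolated guinea pig left atria, electrically driven at 1 Hz, were exposed to sinusoidal alternating current to induce arrhythmia. The read-out was the rise in the ac-arrhythmia threshold over concentrations up to 100 μM.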

[16] = Antiarrhythmic activity in sinusoidal alternating current-induced guinea pig left atrium assessed as increase in current strength at which extra beats occur at 10 uM measured every 30 mins; format: functional, Cavia porcellus, Cardiac atrium; method in brief: as §2
[17] = Negative chronotropic activity against potassium-induced contraction in guinea pig left atrium assessed as decrease atrial rate at 50 uM relative to control; format: functional, Cavia porcellus, Cardiac atrium; parameters: scale not given: the % may be the effect or the level left
[18] = Negative chronotropic activity against potassium-induced contraction in guinea pig left atrium assessed as decrease atrial rate at 0.5 uM relative to control; format: functional, Cavia porcellus, Cardiac atrium; parameters: scale not given: the % may be the effect or the level left
[19] = Negative inotropic activity against potassium-induced contraction in guinea pig left atrium assessed as decrease in developed tension at 50 uM relative to control; format: functional, Cavia porcellus, Cardiac atrium; parameters: scale not given: the % may be the effect or the level left
[20] = Antiarrhythmic activity in sinusoidal alternating current-induced guinea pig left atrium assessed as increase in current strength at which extra beats occur at 50 uM measured every 30 mins; format: functional, Cavia porcellus, Cardiac atrium; method in brief: as §2
Heart [21] = experiment: Cardioprotective effect in Langendorff perfused guinea pig spontaneously beating […] assessed as heart rat at 10 uM (RVb = 175 to 190 +/- 5 to 11 bpm); format: functional, Cavia porcellus
[22] = Cardioprotective effect in Langendorff perfused guinea pig spontaneously beating […] assessed as duration of ventricular action potential at 0.1 uM (RVb = 140 to 161 +/- 2 to 8 ms); format: functional, Cavia porcellus, Cardiac ventricle; method in brief: as §1
Heart [23] = experiment: Cardioprotective effect in Langendorff perfused guinea pig spontaneously beating […] assessed as heart rat at 0.1 uM (RVb = 175 to 190 +/- 5 to 11 bpm); format: functional, Cavia porcellus
[24] = Negative chronotropic activity against potassium-induced contraction in guinea pig left atrium assessed as decrease atrial rate at 10 uM relative to control; format: functional, Cavia porcellus, Cardiac atrium; parameters: scale not given: the % may be the effect or the level left
Heart [25] = experiment: Cardioprotective effect in Langendorff perfused guinea pig spontaneously beating […] assessed as heart rat at 0.01 uM (RVb = 175 to 190 +/- 5 to 11 bpm); format: functional, Cavia porcellus
[26] = Cardioprotective effect in Langendorff perfused guinea pig spontaneously beating […] assessed as duration of ventricular action potential at 10 uM (RVb = 140 to 161 +/- 2 to 8 ms); format: functional, Cavia porcellus, Cardiac ventricle; method in brief: as §1
Heart [27] = experiment: Cardioprotective effect in Langendorff perfused guinea pig spontaneously beating […] assessed as heart rat at 0.001 uM (RVb = 175 to 190 +/- 5 to 11 bpm); format: functional, Cavia porcellus
[28] = Cardioprotective effect in Langendorff perfused guinea pig spontaneously beating […] assessed as duration of ventricular action potential at 1 uM (RVb = 140 to 161 +/- 2 to 8 ms); format: functional, Cavia porcellus, Cardiac ventricle; method in brief: as §1
[29] = Cardioprotective effect in Langendorff perfused guinea pig spontaneously beating […] assessed as duration of ventricular action potential at 0.01 uM (RVb = 140 to 161 +/- 2 to 8 ms); format: functional, Cavia porcellus, Cardiac ventricle; method in brief: as §1
[30] = Cardioprotective effect in Langendorff perfused guinea pig spontaneously beating […] assessed as duration of ventricular action potential at 0.001 uM (RVb = 140 to 161 +/- 2 to 8 ms); format: functional, Cavia porcellus, Cardiac ventricle; method in brief: as §1
[31] = Negative chronotropic activity against potassium-induced contraction in guinea pig left atrium assessed as decrease atrial rate; format: functional, tissue-based; details: Cavia porcellus, Cardiac atrium
Heart [32] = experiment: Cardioprotective effect in Langendorff perfused guinea pig spontaneously beating […] assessed as heart rat at 1 uM (RVb = 175 to 190 +/- 5 to 11 bpm); format: functional, Cavia porcellus
[33] = Negative chronotropic activity against potassium-induced contraction in guinea pig left atrium assessed as decrease atrial rate at 100 uM relative to control; format: functional, Cavia porcellus, Cardiac atrium; parameters: scale not given: the % may be the effect or the level left
[34] = Negative inotropic activity against potassium-induced contraction in guinea pig left atrium assessed as decrease in developed tension at 0.1 uM relative to control; format: functional, Cavia porcellus, Cardiac atrium; parameters: scale not given: the % may be the effect or the level left

Cc1cccc(C)c1OC[C@@H]1CCCN2CCCC[C@H]12
inhibition at 100 µM (Aorta [1]): 26%

C=C[C@H]1CN2CC[C@H]1C[C@@H]2[C@@H](O)c1ccnc2ccc(OC)cc12 [QUINIDINE]
AV conduction time [2]: 53 ms
intraventricular conduction time [3]: 27 ms
AV conduction time [4]: 70 ms
AV conduction time [5]: 60 ms
intraventricular conduction time [6]: 39 ms
intraventricular conduction time [7]: 31 ms
inhibition at 50 µM (Aorta [8]): 30%
intraventricular conduction time [9]: 25 ms
intraventricular conduction time [10]: 35 ms
AV conduction time [11]: 57 ms
AV conduction time [12]: 54 ms

CCN(CC)CC(=O)Nc1c(C)cccc1C [LIDOCAINE]
inhibition at 50 µM (Aorta [8]): 14%

Cc1cc(C)c(NCC[C@@H]2CCCN3CCCC[C@H]23)c(C)c1
EC50 [13]: 34 nM
Activity [14]: 89%
EC50 [15]: 8150 nM
inhibition at 100 µM (Aorta [1]): 37%
Activity [16]: 63%
Activity [17]: 44%

CC(=O)Nc1ccc(C(=O)NC[C@@H]2CCCN3CCCC[C@H]23)cc1
EC50 [13]: 56 nM
Activity [18]: 14%

COc1cc(N)c(Cl)cc1C(=O)NC[C@@H]1CCCN2CCCC[C@H]12
EC50 [13]: 350 nM
EC50 [15]: 6730 nM
inhibition at 100 µM (Aorta [1]): 6%
Activity [19]: 95%
Activity [20]: 113%
Activity [17]: 22%

CCN(CC)CCNC(=O)c1ccc(N)cc1 [PROCAINAMIDE]
inhibition at 100 µM (Aorta [1]): 2%

Cc1cccc(C)c1NCCSC[C@@H]1CCCN2CCCC[C@H]12
AV conduction time [2]: 55 ms
Activity (Heart [21]): 142 bpm
intraventricular conduction time [3]: 23 ms
Activity [22]: 168 ms
Activity (Heart [23]): 179 bpm
AV conduction time [4]: 60 ms
AV conduction time [5]: 57 ms
Activity [14]: 37%
Activity [24]: 62%
EC50 [15]: 310 nM
intraventricular conduction time [6]: 26 ms
Activity (Heart [25]): 185 bpm
Activity [26]: 175 ms
inhibition at 100 µM (Aorta [1]): 34%
Activity [16]: 129%
intraventricular conduction time [7]: 24 ms
Activity (Heart [27]): 186 bpm
Activity [28]: 170 ms
intraventricular conduction time [9]: 23 ms
intraventricular conduction time [10]: 25 ms
AV conduction time [11]: 55 ms
AV conduction time [12]: 55 ms
Activity [29]: 162 ms
Activity [30]: 160 ms
EC50 [31]: 8420 nM
Activity (Heart [32]): 158 bpm

Cc1cc(C(=O)c2ccccc2)cc(C)c1NC(=O)C[C@@H]1CCCN2CCCC[C@H]12
Activity [18]: 70%

O=C(C[C@@H]1CCCN2CCCC[C@H]12)Nc1c(Cl)cccc1Cl
EC50 [13]: 100 nM
inhibition at 100 µM (Aorta [1]): 6%
Activity [20]: 32%
Activity [17]: 15%

CCCCc1oc2ccccc2c1C(=O)c1cc(I)c(OCCN(CC)CC)c(I)c1
AV conduction time [2]: 54 ms
intraventricular conduction time [3]: 20 ms
AV conduction time [4]: 58 ms
AV conduction time [5]: 56 ms
intraventricular conduction time [6]: 24 ms
intraventricular conduction time [7]: 21 ms
intraventricular conduction time [9]: 20 ms
intraventricular conduction time [10]: 22 ms
AV conduction time [11]: 55 ms
AV conduction time [12]: 55 ms

COc1ccc2c(c1)nc(-c1ccccc1)c(=O)n2C[C@H]1CCCN2CCCC[C@@H]12
EC50 [13]: 31 nM
Activity [14]: 85%
inhibition at 100 µM (Aorta [1]): 11%
Activity [20]: 30%
EC50 [31]: 15300 nM

Cc1cc(C(=O)c2ccccc2)ccc1NC(=O)C[C@@H]1CCCN2CCCC[C@H]12
AV conduction time [2]: 54 ms
Activity (Heart [21]): 137 bpm
intraventricular conduction time [3]: 20 ms
Activity [22]: 155 ms
Activity (Heart [23]): 158 bpm
AV conduction time [4]: 57 ms
AV conduction time [5]: 56 ms
EC50 [13]: 44 nM
Activity [14]: 79%
EC50 [15]: 150 nM
intraventricular conduction time [6]: 25 ms
Activity (Heart [25]): 171 bpm
Activity [26]: 170 ms
intraventricular conduction time [7]: 23 ms
Activity (Heart [27]): 177 bpm
Activity [28]: 162 ms
intraventricular conduction time [9]: 23 ms
Activity [20]: 64%
intraventricular conduction time [10]: 22 ms
AV conduction time [11]: 53 ms
AV conduction time [12]: 54 ms
Activity [29]: 154 ms
Activity [33]: 59%
Activity [30]: 158 ms
EC50 [31]: 6140 nM
Activity (Heart [32]): 145 bpm

Cc1cc(C)c(NC(=O)C[C@@H]2CCCN3CCCC[C@H]23)c(C)c1
EC50 [13]: 10 nM
inhibition at 100 µM (Aorta [1]): 2%
Activity [20]: 49%
Activity [34]: 54%
